Measurements of several laboratories.
Protocols differ between the studies behind these lines.
Target: Receptor-type tyrosine-protein kinase FLT3 (FLT3, Homo sapiens, UniProt P36888)
Residues used in one study (P36888 27-993): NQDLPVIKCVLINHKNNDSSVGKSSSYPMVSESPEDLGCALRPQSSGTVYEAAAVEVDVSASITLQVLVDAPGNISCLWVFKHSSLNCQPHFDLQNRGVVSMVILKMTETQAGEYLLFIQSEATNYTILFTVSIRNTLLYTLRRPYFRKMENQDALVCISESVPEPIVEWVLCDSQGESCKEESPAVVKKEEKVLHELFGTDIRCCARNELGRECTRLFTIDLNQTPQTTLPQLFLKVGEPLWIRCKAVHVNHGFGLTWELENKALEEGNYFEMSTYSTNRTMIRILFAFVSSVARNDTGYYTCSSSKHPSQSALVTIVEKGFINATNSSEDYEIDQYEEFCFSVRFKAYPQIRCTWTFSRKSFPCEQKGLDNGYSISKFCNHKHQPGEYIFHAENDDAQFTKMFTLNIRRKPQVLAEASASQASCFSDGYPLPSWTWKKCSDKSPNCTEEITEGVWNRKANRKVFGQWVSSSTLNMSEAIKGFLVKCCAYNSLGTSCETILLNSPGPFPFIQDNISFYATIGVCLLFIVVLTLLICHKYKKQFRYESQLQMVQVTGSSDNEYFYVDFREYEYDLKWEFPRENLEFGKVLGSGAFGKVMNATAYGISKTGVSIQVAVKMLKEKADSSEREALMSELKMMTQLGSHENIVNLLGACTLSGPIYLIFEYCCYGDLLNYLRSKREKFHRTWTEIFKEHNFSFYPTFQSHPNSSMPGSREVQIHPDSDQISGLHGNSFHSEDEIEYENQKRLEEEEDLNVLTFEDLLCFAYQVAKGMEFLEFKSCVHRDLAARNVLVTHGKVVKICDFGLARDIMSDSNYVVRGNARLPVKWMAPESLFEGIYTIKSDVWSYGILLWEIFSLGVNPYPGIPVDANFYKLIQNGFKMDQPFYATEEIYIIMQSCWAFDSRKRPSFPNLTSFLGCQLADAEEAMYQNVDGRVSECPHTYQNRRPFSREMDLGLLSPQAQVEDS

Cc1ccc(C(=O)Nc2ccc(Oc3cc4cnn(C)c4cc3-c3cn[nH]c3)c(F)c2)c(=O)n1-c1ccc(F)cc1 — IC50 (cell growth or viability, ATP luminescence): 7 nM
COc1ccc2c(Oc3ccc4c(C(=O)Nc5ccccc5N)cccc4c3)ccnc2c1 — IC50 (enzyme activity, inhibitor): > 500 nM
C[C@H](c1ccnc(Nc2nc3ccc(-c4cc(N(C)C)ncn4)cc3[nH]2)c1)N1CCN(C(=O)CC(F)(F)F)CC1 — EC50 (target engagement in cells, BRET): 22000 nM
Cc1cc(Nc2cc(CN3CCOCC3)c3nc(C)c(Cc4ccc(Cl)cc4F)n3n2)n[nH]1 — IC50 (enzyme activity, inhibitor, TR-FRET): 4 nM
CCCNc1ccnc(Nc2cccc(-c3cccnc3)c2)n1 — IC50 (enzyme activity, inhibitor): < 6 nM
CN(C)c1ccc(C=C2C(=O)Nc3ccccc32)cc1 — IC50 (enzyme activity, inhibitor, radiometric): 70 nM
c1cc(Nc2nccc(NC3CCCCC3)n2)cc(-c2ncco2)c1 — IC50 (enzyme activity, inhibitor): 336 nM
Cc1cc(Nc2cc3ncccc3c(N[C@@H]3C[C@H]4CC[C@@H](C3)N4CCC#N)n2)n[nH]1 — IC50 (target engagement in cells, inhibitor, BRET): 2000 nM
C[C@H](Nc1ccnc(Nc2cccc(-c3cccnc3)c2)n1)C(=O)O — IC50 (enzyme activity, inhibitor): > 23000 nM
CN(C)c1ncnc(-c2ccc3nc(Nc4cc(CN5CCN(C(=O)CC(F)(F)F)CC5)ccn4)[nH]c3c2)c1Cl — EC50 (target engagement in cells, BRET): > 50000 nM
